Here are results for two molecules from ChEMBL document CHEMBL1122810 (J Med Chem, 1984).

In assay [1] the test system is H35R0.3. The assay is described as follows: Growth inhibition of H35R0.3 cell lines. To be noted: Rattus norvegicus. The assay is classed as functional, cell-based. A digest of the protocol: (§1)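 H35 rat hepatoma cells and the transport-defective H35R0.3 subline, which has normal DHFR content, were incubated with drug for 72 h, and the IC50 was determined.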
The target of the next assay is T1, Dihydrofolate reductase (Mus musculus, UniProt P00375).
T1 sequence (P00375 whole entry): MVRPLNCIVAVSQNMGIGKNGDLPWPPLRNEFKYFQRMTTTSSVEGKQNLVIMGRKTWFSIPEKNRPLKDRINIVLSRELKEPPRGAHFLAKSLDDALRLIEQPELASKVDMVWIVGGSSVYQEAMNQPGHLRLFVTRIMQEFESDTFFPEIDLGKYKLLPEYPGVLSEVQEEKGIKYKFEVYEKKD
The experiment in a line: Inhibitory activity towards dihydrofolate reductase in L1210 murine leukemia cell lines. It is filed as cell-based.

The test system of assay [2] is H35R0.3. The experiment in a line: (§2) Cytotoxic activity with respect to methotrexate. It is filed as functional, Rattus norvegicus.
Assay [3] relates to H35. Described as §2. The assay is classed as functional, Rattus norvegicus.
Assay [4] has as its system Mus musculus. The experiment in a line: Inoculation of 10 e5 L1210 cells, ip, on day 0, & treatment was started on day 1 with the administration of the compound, ip, in groups of five B6D2F1J male mice at dose 10 mg/kg. The assay is classed as functional.
Assay [5] deals with L1210. The assay is described as follows: Growth inhibition of L1210 cell lines. It is filed as functional, cell-based. To be noted: Mus musculus. A digest of the protocol: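 L1210 murine leukemia cells were incubated with drug in culture for 48 h. Percent cell growth relative to untreated controls was plotted against concentration to obtain the IC50.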
Assay [6] relates to Mus musculus. The assay is described as follows: Inoculation of 10 e5 L1210 cells, ip, on day 0, & treatment was started on day 1 with the administration of the compound, ip, in groups of five B6D2F1J male mice at dose 40 mg/kg. It is filed as functional.
Assay [7] deals with H35. The assay is described as follows: Growth inhibition of H35 cell lines. It is filed as functional, cell-based. To be noted: Rattus norvegicus. Put shortly: as §1
For assay [8], the system named is Mus musculus. The assay is described as follows: Inoculation of 10 e5 L1210 cells, ip, on day 0, & treatment was started on day 1 with the administration of the compound, ip, in groups of five B6D2F1J male mice at dose 20 mg/kg. It is filed as functional.
Assay [9] has as its system L1210. Described as §2. It is filed as functional, Mus musculus.
The subject of assay [10] is Mus musculus. The experiment in a line: Inoculation of 10 e5 L1210 cells, ip, on day 0, & treatment was started on day 1 with the administration of the compound, ip, in groups of five B6D2F1J male mice at dose 1.0 mg/kg; 17-22. The assay is classed as functional. Put shortly: (§3)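 Vehicle sterile 0.9% NaCl, ip. Dosing on days 1-10: twice daily on days 1-4 and 7-10, once daily on days 5 and 6 with a double dose given on those days. Endpoint is increase in life span (ILS) versus untreated controls. Doses are also stated as MTX-equivalent doses rounded to the nearest mg/kg.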

The subject of assay [11] is Mus musculus. The experiment in a line: Inoculation of 10 e5 L1210 cells, ip, on day 0, & treatment was started on day1 with the administration of the compound, ip, in groups of five B6D2F1J male mice at dose 1 mg/kg. It is filed as functional. Put shortly: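 Male B6D2F1J mice, five per group, received 10^5 L1210 cells ip on day 0. From day 1, drug in sterile 0.9% NaCl was injected ip twice daily on days 1–4 and 7–10, with one double dose on each of days 5 and 6. […]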

Assay [12] deals with Mus musculus. The experiment in a line: Inoculation of 10 e5 L1210 cells, ip, on day 0, & treatment was started on day 1 with the administration of the compound, ip, in groups of five B6D2F1J male mice at dose 1.0 mg/kg.
In assay [13] the test system is Mus musculus. The assay is described as follows: Inoculation of 10 e5 L1210 cells, ip, on day 0, & treatment was started on day 1 with the administration of the compound, ip, in groups of five B6D2F1J male mice at dose 1.0 mg/kg; T=19; C=9. It is filed as functional.
Assay [14] deals with Mus musculus. The experiment in a line: Inoculation of 10 e5 L1210 cells, ip, on day 0, & treatment was started on day1 with the administration of the compound, ip, in groups of five B6D2F1J male mice at dose 0.5 mg/kg.
The subject of assay [15] is Mus musculus. The experiment in a line: Inoculation of 10 e5 L1210 cells, ip, on day 0, & treatment was started on day 1 with the administration of the compound, ip, in groups of five B6D2F1J male mice at dose 0.5 mg/kg; 14-20. The assay is classed as functional. Put shortly:
as §3

For assay [16], the system named is Mus musculus. The experiment in a line: Inoculation of 10 e5 L1210 cells, ip, on day 0, & treatment was started on day 1 with the administration of the compound, ip, in groups of five B6D2F1J male mice at dose 0.5 mg/kg; T =18; C=9. The assay is classed as functional.
Assay [17] has as its system Mus musculus. The assay is described as follows: Inoculation of 10 e5 L1210 cells, ip, on day 0, & treatment was started on day 1 with the administration of the compound, ip, in groups of five B6D2F1J male mice at dose 0.5 mg/kg. It is filed as functional.

Regarding `CN(Cc1cnc2nc(N)nc(N)c2n1)c1ccc(C(=O)NC(CCC(=O)NCCCCC(N)C(=O)O)C(=O)O)cc1` (stereo unspecified), the IC50 (in general, the concentration that gives 50% inhibition) with H35R0.3 [1] amounted to 6000 nM; at Dihydrofolate reductase, 87 nM; in the assay with L1210 [5], 760 nM; with H35 [7], 400 nM. Besides, the Relative activity in the assay on H35R0.3 [2] stood at 0.3; in the assay on H35 [3], 0.025; in the assay on L1210 [9] it was 0.032. Besides, the 7-day weight change amounted to 11% in the assay on Mus musculus [4], 2% in the assay on Mus musculus [6] and 5% in the assay with Mus musculus [8].

For `CN(Cc1cnc2nc(N)nc(N)c2n1)c1ccc(C(=O)N[C@@H](CCC(=O)O)C(=O)O)cc1` [METHOTREXATE], the Survival range in the assay with Mus musculus [10] is 22; in the assay on Mus musculus [15], 20. For the same molecule, the 7-day weight change in the assay on Mus musculus [11] was -9%; in the assay on Mus musculus [17], 0%. In the assay on Mus musculus [12], the ILS (in general, the gain in survival time of treated over control animals, in per cent) at 1 mg/kg came to 111%. Moreover, the “median survival (days)” value in the assay with Mus musculus [13] is given as 19; in the assay with Mus musculus [16], 18. Also, the values for the IC50 with H35R0.3 [1], in the assay on L1210 [5] and in the assay with H35 [7] were 1800 nM, 24 nM and 10 nM, respectively. In the assay with Mus musculus [14], this molecule had an ILS at 0.5 mg/kg of 100%.
